Consider 13 compounds from ChEMBL document CHEMBL3792293, “A synthetic 2,3-diarylindole induces cell death via apoptosis and autophagy in A549 lung cancer cells” (Bioorg Med Chem Lett, 2016).

In assay [1] the test system is A549. Kind of assay: Cytotoxicity against human A549 cells assessed as reduction in cell viability after 72 hrs by MTT assay. The assay is classed as functional, cell-based. Particulars: for pIC50: Homo sapiens, A549, 72 h, read-out: IC50; for IC50: a549. Put shortly:
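MTT viability screen in A549 cells with 72 h compound exposure; value reported as IC50.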

Assay [2] has as its system A549. Kind of assay: Induction of apoptosis in human A549 cells assessed as increase in apoptotic cells at 10 to 100 uM after 24 hrs by Annexin V/7-AAD staining based flow cytometry in presence of autophagy inhibitor bafilomycin A1. The assay is classed as functional, cell-based. Put shortly:
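A549 cells treated 24 h at 10, 50 or 100 μM with or without 10 nM bafilomycin A1. Apoptosis was read by Annexin-V/7AAD on a Muse Cell Analyzer. Values are means of three independent experiments with SD, and significance was tested against control and between ± Baf.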

The subject of assay [3] is A549. Kind of assay: Induction of cell morphological changes in human A549 cells at 10 to 100 uM after 3 hrs. The assay is classed as functional, cell-based.
Assay [4] concerns A549. Kind of assay: Induction of apoptosis in human A549 cells assessed as late apoptotic cells at 10 uM after 24 hrs by Annexin V/7-AAD staining based flow cytometry (reference value: 1.5%). The assay is classed as functional.
For assay [5], the system named is A549. Kind of assay: Induction of morphological changes in human A549 cells assessed as increase in vacuole appearance at 10 to 100 uM after 24 hrs. The assay is classed as functional, cell-based. In a few lines: (§1)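 A549 cells treated 24 h at 10, 50 or 100 μM, then photographed to assess rounding and vacuole appearance.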
The subject of assay [6] is A549. Kind of assay: Induction of morphological changes in human A549 cells assessed as appearance of rounded cell at 10 to 100 uM after 24 hrs. The assay is classed as functional, cell-based. In a few lines:
as §1

In assay [7] the test system is A549. The experiment in a line: Induction of apoptosis in human A549 cells assessed as viable cells at 100 uM after 24 hrs by Annexin V/7-AAD staining based flow cytometry (reference value: 89.95%). The assay is classed as functional. Particulars: A549, 24 h, read-out: Activity.
For assay [8], the system named is A549. Kind of assay: Induction of autophagy in human A549 cells assessed as increase in LC3-2 level at 10 to 100 uM after 24 hrs by Western blot analysis. The assay is classed as functional, cell-based. In a few lines: (§2)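 A549 cells exposed 24 h to 10, 50 or 100 μM, then harvested and analysed by Western blot for cleaved PARP and for LC3-II conversion.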
In assay [9] the test system is A549. Kind of assay: Induction of apoptosis in human A549 cells assessed as viable cells at 10 uM after 24 hrs by Annexin V/7-AAD staining based flow cytometry (reference value: 89.95%). Particulars: A549, 24 h, read-out: Activity. The assay is classed as functional.
Assay [10] relates to A549. The experiment in a line: Induction of autophagy in human A549 cells at 10 to 100 uM after 24 hrs by MDC-staining based fluorescence imaging analysis in presence of autophagy inhibitor bafilomycin A1. The assay is classed as functional, cell-based. Put shortly:
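A549 cells co-treated 24 h with 10, 50 or 100 μM plus or minus 10 nM bafilomycin A1. Autophagy was quantified by MDC staining fluorescence. Values are means of three independent experiments with SD.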

The subject of assay [11] is A549. The experiment in a line: Induction of apoptosis in human A549 cells assessed as early apoptotic cells at 100 uM after 24 hrs by Annexin V/7-AAD staining based flow cytometry (reference value: 8.55%). The assay is classed as functional.
In assay [12] the test system is A549. Kind of assay: Induction of apoptosis in human A549 cells assessed as increase in PARP cleavage after 24 hrs by Western blot analysis. The assay is classed as functional, cell-based. Put shortly:
as §2

Assay [13] concerns A549. The experiment in a line: Induction of apoptosis in human A549 cells assessed as late apoptotic cells at 50 uM after 24 hrs by Annexin V/7-AAD staining based flow cytometry (reference value: 1.5%). The assay is classed as functional.
Assay [14] deals with A549. Kind of assay: Induction of apoptosis in human A549 cells assessed as early apoptotic cells at 50 uM after 24 hrs by Annexin V/7-AAD staining based flow cytometry (reference value: 8.55%). The assay is classed as functional.
In assay [15] the test system is A549. Kind of assay: Induction of apoptosis in human A549 cells assessed as viable cells at 50 uM after 24 hrs by Annexin V/7-AAD staining based flow cytometry (reference value: 89.95%). The assay is classed as functional. Particulars: A549, 24 h, read-out: Activity.
Assay [16] concerns A549. The experiment in a line: Induction of apoptosis in human A549 cells assessed as early apoptotic cells at 10 uM after 24 hrs by Annexin V/7-AAD staining based flow cytometry (reference value: 8.55%). The assay is classed as functional.
Assay [17] has as its system A549. Kind of assay: Induction of autophagy in human A549 cells after 6 to 24 hrs by MDC-staining based fluorescence imaging analysis. The assay is classed as functional, cell-based. In a few lines: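 Autophagic vacuoles stained with monodansylcadaverine (MDC). Imaging was done after 24 h at 10, 50 or 100 μM. Relative fluorescence (Ex/Em 335/512 nm) was measured after 6 h at 6.2–100 μM.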

For assay [18], the system named is A549. Kind of assay: Induction of apoptosis in human A549 cells assessed as dead cells at 10 uM after 24 hrs by Annexin V/7-AAD staining based flow cytometry relative to control. The assay is classed as functional. In a few lines: (§3)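 A549 cells exposed for 24 h at 10, 50 or 100 μM, then stained with Annexin-V and 7AAD (Annexin-V and Dead Cell assay kit). Dead and apoptotic populations were counted by flow cytometry on a Muse Cell Analyzer and compared with untreated control. Values are averages of three independent experiments with SD.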

The subject of assay [19] is A549. Kind of assay: Induction of apoptosis in human A549 cells assessed as late apoptotic cells at 100 uM after 24 hrs by Annexin V/7-AAD staining based flow cytometry (reference value: 1.5%). The assay is classed as functional.
The subject of assay [20] is A549. The experiment in a line: Induction of apoptosis in human A549 cells assessed as dead cells at 100 uM after 24 hrs by Annexin V/7-AAD staining based flow cytometry relative to control. The assay is classed as functional. In a few lines:
as §3

Assay [21] concerns A549. The experiment in a line: Induction of apoptosis in human A549 cells assessed as dead cells at 50 uM after 24 hrs by Annexin V/7-AAD staining based flow cytometry relative to control. The assay is classed as functional. Put shortly:
as §3

pIC50: −log10 of the molar value. The source made the active and inactive calls. No cut-off for these calls is given here.

In the case of `c1ccc(-c2[nH]c3ccccc3c2-c2ccccc2)cc1`, the pIC50 in [1] was 4.23.
Take `Nc1ccc(-c2c(-c3ccccc3)[nH]c3ccccc23)cc1`: the pIC50 in [1] is 4.08.
Still for that read-out and setting: under `O=[N+]([O-])c1ccc(-c2[nH]c3ccccc3c2-c2ccccc2)cc1` stands 4.61; under `Nc1ccc(-c2[nH]c3ccccc3c2-c2ccccc2)cc1`, 4.26; under `COc1ccc(-c2c(-c3ccccc3)[nH]c3ccccc23)cc1`, 4.52.
In the case of `COc1ccc(-c2[nH]c3ccccc3c2-c2ccccc2)cc1`, the pIC50 in [1] is 3.54.
`COC(=O)c1ccc(-c2[nH]c3ccccc3c2-c2ccccc2)cc1`: the IC50 entry in assay [1] is recorded as “ND(Insoluble)”.
For `N#Cc1ccc(-c2[nH]c3ccccc3c2-c2ccccc2)cc1`, the negative logarithm of the IC50 (pIC50) in assay [1] was 4.82.
For `CC(=O)Nc1ccc(-c2[nH]c3ccccc3c2-c2ccccc2)cc1`, the IC50 entry in assay [1] is reported as “ND(Insoluble)”.
Turning to `COC(=O)c1ccc(-c2c(-c3ccccc3)[nH]c3ccccc23)cc1`, the outcome in assay [2] and in assay [10] was inactive. Further, the result in [3], in assay [5], in [6] and in assay [8] was Active. The Activity in assay [4] was 2.8%; in [11] it was 9.7%; in [12], “Dose-dependent effect”; in [13], 7.75%; in assay [14] it was 17.45%; in [16] it was 14%. Further, the Activity entry in assay [17] is “Dose-dependent effect”; in assay [18] it was 0.4%; in assay [19], 39.7%; in assay [20] it was 0.15%; in [21] it was 0.25%. In addition, in [7], the viability at 100 µM stood at 50.5%. In addition, the viability at 10 µM in assay [9] came out at 82.8%. Also, in [15], the viability at 50 µM was found to be 74.5%. In assay [1], the negative-log IC50 (pIC50) was 5.29.
For `O=[N+]([O-])c1ccc(-c2c(-c3ccccc3)[nH]c3ccccc23)cc1`, in assay [1], the pIC50 is 4.42.
For `CC(=O)Nc1ccc(-c2c(-c3ccccc3)[nH]c3ccccc23)cc1`, the IC50 entry in assay [1] is “ND(Insoluble)”.
Consider `N#Cc1ccc(-c2c(-c3ccccc3)[nH]c3ccccc23)cc1`, for which, in assay [1], the pIC50 was 4.74.
